This note sets out measurements from ChEMBL document CHEMBL1124248, “Preparation and antischistosomal and antitumor activity of hycanthone and some of its congeners. Evidence for the mode of action of hycanthone” (1988).

Experiment [1] in a line: Total radioactivity of [3H]HNMC was evaluated after 2 hr. It is filed as functional. An outline of the steps:
(§1)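 3H-labelled drug (0.02 µCi) was mixed with 50 µg calf thymus DNA in 0.1 M citrate-phosphate buffer, pH 7, and incubated in the dark for 1.5 h at 37 °C. The mix was diluted in saline and dialysed against saline at 4 °C. Duplicate samples drawn from inside the bags at intervals up to 4 days were counted directly.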

Experiment [2] in a line: (§2) Total radioactivity of [3H]HNMC was evaluated after 1 day. It counts as functional. A digest of the protocol: as §1
The test system of experiment [3] is Schistosoma mansoni. In words: Incorporation of 1.2 M *10e6 [3H]uridine in hycanthone(HC) resistant Schistosoma mansoni. It counts as functional. An outline of the steps:
(§3)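 Adult HC-resistant S. mansoni were treated in vitro, and [3H]uridine incorporation by the worms was measured. Values are % of control. Concentrations are given in M × 10^6.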

Experiment [4] relates to Nucleic Acid. Description: In vitro binding of [3H]HNMC to calf thymus DNA was measured after 2 days. The settings on record: Bos taurus. It counts as nucleic-acid assay. An outline of the steps: (§4)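 0.02 µCi of 3H-labelled drug was added to 50 µg calf thymus DNA in 20 µL of 0.1 M citrate-phosphate buffer, pH 7. Incubated 1.5 h at 37 °C in the dark, diluted to 0.1 mL saline and dialyzed against saline at 4 °C for up to 4 days. Duplicate 10 µL samples taken from inside the bags at intervals were counted directly, or after TCA precipitation.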

In experiment [5] the test system is Nucleic Acid. In words: In vitro binding of [3H]HNMC to calf thymus DNA was measured after 4 day. It counts as nucleic-acid assay. The settings on record: Bos taurus. A digest of the protocol: as §4
Experiment [6] deals with Nucleic Acid. In words: In vitro binding of [3H]HNMC to calf thymus DNA after precipitation with alcohol and TCA was measured. It counts as nucleic-acid assay. Conditions: Bos taurus. An outline of the steps: as §4
Experiment [7] concerns Nucleic Acid. In words: In vitro binding of [3H]HNMC to calf thymus DNA was measured after 3 days. It is filed as nucleic-acid assay. The settings on record: Bos taurus. A digest of the protocol: as §4
Experiment [8] concerns HeLa. In words: Binding of 1x 10e-5 M [3H]HNMC to HeLa DNA. It is filed as functional, Homo sapiens. An outline of the steps:
(§5)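 HeLa cells exposed 1 h to [3H]-labelled drug, washed three times with saline, then held 30 min at 37 °C in drug-free medium. After a 2 h digestion at 37 °C, crude DNA was ethanol-precipitated, purified on a CsCl density gradient, dialyzed and reprecipitated. DNA was quantified by A260. An aliquot was treated with DNase, and DNase-sensitive radioactivity was expressed as drug molecules per base pair.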

Experiment [9] concerns Schistosoma mansoni. Description: Incorporation of 6M *10e6 [3H]uridine in hycanthone(HC) resistant Schistosoma mansoni. It is filed as functional. A digest of the protocol:
as §3

In experiment [10] the test system is Nucleic Acid. Description: In vitro binding of [3H]HNMC to calf thymus DNA after precipitation with alcohol and TCA was measured after 2 hours. It counts as nucleic-acid assay. The settings on record: Bos taurus. An outline of the steps:
as §4

Experiment [11] relates to HeLa. Description: Incorporation of 2*10e-5 M [3H]uridine in HeLa cells in presence of HNMC measured as TCA precipitable radioactivity compared with non treated controls. Conditions: Homo sapiens. It is filed as functional, cell-based. An outline of the steps:
(§6)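 HeLa cells (10^6 per duplicate tube) were incubated 1 h with drug. [3H]uridine was then added and incubation continued 1 h with drug present. Cells were washed with cold saline and precipitated with 10% TCA. Precipitates were collected on glass filters, TCA-washed and counted. Values are % TCA-precipitable radioactivity versus untreated controls.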

In experiment [12] the test system is HeLa. In words: Incorporation of 2*10e-5 M [3H]uridine in HeLa cells in absence of HNMC measured as TCA precipitable radioactivity compared with non treated controls. It is filed as functional, cell-based. Conditions: Homo sapiens. An outline of the steps:
(§7)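 HeLa cells (10^6 per duplicate tube) were exposed to drug for 1 h, washed three times with medium, then held 2 h in drug-free medium. [3H]uridine was added for 1 h. Cells were precipitated with 10% TCA, and precipitates were filter-collected and counted. Values are % TCA-precipitable radioactivity versus untreated controls.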

Experiment [13] deals with Schistosoma mansoni. In words: Day 50% survival of worms in culture of HC sensitive Schistosoma mansoni. It counts as functional.
In experiment [14] the test system is HeLa. In words: Incorporation of 2*10e-6 M [3H]uridine in HeLa cells in absence of HNMC measured as TCA precipitable radioactivity compared with non treated controls. It counts as functional, cell-based. The settings on record: Homo sapiens. A digest of the protocol: as §7
For experiment [15], the system named is HeLa. In words: Incorporation of 2*10e-6 M [3H]uridine in HeLa cells in presence of HNMC measured as TCA precipitable radioactivity compared with non treated controls. The settings on record: Homo sapiens. It is filed as functional, cell-based. A digest of the protocol: as §6
Experiment [16] concerns Schistosoma mansoni. Description: Incorporation of 6M *10e6 [3H]-uridine in hycanthone(HC) sensitive Schistosoma mansoni. It is filed as functional.
Experiment [17] relates to Nucleic Acid. In words: In vitro binding of [3H]HNMC to calf thymus DNA after precipitation with alcohol and TCA was measured after 4 day. It counts as nucleic-acid assay. The settings on record: Bos taurus. A digest of the protocol: as §4
Experiment [18] deals with Mus musculus. Description: In vivo antitumor activity against p-388 lymphocytic leukemia in mice at 3.13 mg/kg. It is filed as functional. A digest of the protocol: (§8)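 Murine P388 lymphocytic leukemia model tested by the National Cancer Institute. Compound given once daily for 9 days; activity expressed as T/C.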
The test system of experiment [19] is Nucleic Acid. In words: In vitro binding of [3H]HNMC to calf thymus DNA was measured after 2 hours. The settings on record: Bos taurus. It is filed as nucleic-acid assay. A digest of the protocol: as §4
Experiment [20] concerns Schistosoma mansoni. In words: Day 50% survival of worms in culture of HC resistant Schistosoma mansoni. It counts as functional. A digest of the protocol: (§9)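 Adult HC-resistant S. mansoni were exposed in vitro and kept in culture. The value is the day by which 50% of worms were dead. Cultures were ended at different times in different experiments. Concentrations are given in M × 10^6.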

Experiment [21] has as its system HeLa. In words: Incorporation of 10e-5 M [3H]uridine in HeLa cells in absence of HNMC measured as TCA precipitable radioactivity compared with non treated controls. It is filed as functional, cell-based. The settings on record: Homo sapiens. A digest of the protocol: as §7
Experiment [22] has as its system Nucleic Acid. In words: In vitro binding of [3H]HNMC to calf thymus DNA after precipitation with alcohol and TCA was measured after 1 day. It counts as nucleic-acid assay. Conditions: Bos taurus. An outline of the steps:
as §4

The nature of experiment [23]: (§10) Total radioactivity of [3H]HNMC was evaluated after 3 days. It counts as functional. A digest of the protocol: as §1
The subject of experiment [24] is Mus musculus. Description: In vivo antitumor activity against p-388 lymphocytic leukemia in mice at 6.25 mg/kg. It counts as functional. A digest of the protocol: as §8
Experiment [25] deals with HeLa. In words: Incorporation of 10e-5 M [3H]uridine in HeLa cells in presence of HNMC measured as TCA precipitable radioactivity compared with non treated controls. It counts as functional, cell-based. The settings on record: Homo sapiens. A digest of the protocol:
as §6

Experiment [26] can be described thus: as §10. It is filed as functional. A digest of the protocol: as §1
The source holds these as a separate data set.

For experiment [27], the system named is Mus musculus. In words: In vivo antitumor activity against p-388 lymphocytic leukemia in mice at 12.5 mg/kg; Toxic. It counts as functional, organism-based. On the set-up: dose 12.5 mg/kg. An outline of the steps:
as §8

Experiment [28] in a line: Total radioactivity of [3H]HNMC was evaluated after 2 hours. It counts as functional. An outline of the steps: as §1
Experiment [29] has as its system Nucleic Acid. Description: In vitro binding of [3H]HNMC to calf thymus DNA was measured after 1 day. It is filed as nucleic-acid assay. Conditions: Bos taurus. An outline of the steps:
as §4

Experiment [30] has as its system HeLa. In words: Binding of 5x 10e-4 M [3H]HNMC to HeLa DNA. It counts as functional, Homo sapiens. A digest of the protocol:
as §5

In experiment [31] the test system is Nucleic Acid. In words: In vitro binding of [3H]HNMC to calf thymus DNA. It counts as nucleic-acid assay. Conditions: Bos taurus. An outline of the steps:
as §4

Experiment [32] in a line: as §2. It is filed as functional. An outline of the steps: as §1
The source holds these as a separate data set.

Experiment [33] has as its system HeLa. Description: Binding of 1x 10e-4 M [3H]HNMC to HeLa DNA. It is filed as functional, Homo sapiens. An outline of the steps: as §5
The test system of experiment [34] is Schistosoma mansoni. In words: Incorporation of 1.2 M*10e6 [3H]uridine in hycanthone(HC) sensitive Schistosoma mansoni. It is filed as functional.
In experiment [35] the test system is Nucleic Acid. Description: In vitro binding of [3H]HNMC to calf thymus DNA after precipitation with alcohol and TCA was measured after 2 day. It is filed as nucleic-acid assay. Conditions: Bos taurus. An outline of the steps: as §4
Experiment [36] has as its system Nucleic Acid. In words: In vitro binding of [3H]HNMC to calf thymus DNA after precipitation with alcohol and TCA was measured after 3 days. It is filed as nucleic-acid assay. The settings on record: Bos taurus. A digest of the protocol: as §4
For experiment [37], the system named is Schistosoma mansoni. Description: Incorporation of 5.2*10e6M [3H]uridine in hycanthone(HC) resistant Schistosoma mansoni. It is filed as functional. An outline of the steps: as §3
Experiment [38] has as its system Schistosoma mansoni. Description: Incorporation of 1.3 *10e6 M [3H]uridine in hycanthone(HC) resistant Schistosoma mansoni. It counts as functional. An outline of the steps:
as §3

Experiment [39] concerns Schistosoma mansoni. Description: Day 50% survival of worms in culture of HC sensitive Schistosoma mansoni at 1.3 *10e6 M. It is filed as functional.
In experiment [40] the test system is Schistosoma mansoni. In words: Incorporation of 2.6 *10e6 M [3H]uridine in hycanthone(HC) sensitive Schistosoma mansoni. It counts as functional.
In experiment [41] the test system is Schistosoma mansoni. In words: Incorporation of 5.2*10e6M [3H]-uridine in hycanthone(HC) sensitive Schistosoma mansoni. It is filed as functional.
The subject of experiment [42] is Schistosoma mansoni. Description: Day 50% survival of worms in culture of HC resistant Schistosoma mansoni at 5.2*10e6M. It is filed as functional. A digest of the protocol: as §9
Experiment [43] concerns Schistosoma mansoni. Description: Incorporation of 2.6 *10e6 M [3H]uridine in hycanthone(HC) resistant Schistosoma mansoni. It is filed as functional. A digest of the protocol:
as §3

Experiment [44] relates to Schistosoma mansoni. In words: Day 50% survival of worms in culture of HC resistant Schistosoma mansoni at 1.3 *10e6 M. It is filed as functional. A digest of the protocol: as §9
Experiment [45] concerns Schistosoma mansoni. Description: Incorporation of 1.3 *10e6 M [3H]uridine in hycanthone(HC) sensitive Schistosoma mansoni. It is filed as functional.

Broadly, the T/C is the ratio of treated to control.

On to `CCN(CC)CCNc1ccc(COC(=O)NC)c2sc3ccccc3c(=O)c12`, for which the Radioactivity is 27500 c.p.m in [1]; 150 c.p.m in [2]; 14800 c.p.m with Nucleic Acid [4]; 15000 c.p.m in the experiment with Nucleic Acid [5]; 11500 c.p.m with Nucleic Acid [6]; 16000 c.p.m with Nucleic Acid [7]. The Radioactivity was 12300 c.p.m in the experiment with Nucleic Acid [10]; 6% in the experiment with HeLa [11]; 2% in the experiment with HeLa [12]; 24% in the experiment on HeLa [14]; 57% with HeLa [15]; 5100 c.p.m with Nucleic Acid [17]. Besides, the Radioactivity in the experiment with Nucleic Acid [19] worked out at 52000 c.p.m; in the experiment with HeLa [21] it was 4%; with Nucleic Acid [22], 9500 c.p.m; in [23] it was 100 c.p.m; in the experiment on HeLa [25] it was 11%; in experiment [26], 1350 c.p.m. Also, the Radioactivity in [28] is 27500 c.p.m; in the experiment on Nucleic Acid [29] it was 15000 c.p.m; with Nucleic Acid [31] it was 134000 c.p.m; in [32], 1750 c.p.m; with Nucleic Acid [35], 8000 c.p.m; with Nucleic Acid [36] it was 6900 c.p.m. Further, the Control is reported as 39% in the experiment on Schistosoma mansoni [3], 11% with Schistosoma mansoni [9], 3% in the experiment with Schistosoma mansoni [16] and 21% in the experiment on Schistosoma mansoni [34]. Further, the Drug mol/base pair in the experiment with HeLa [8] worked out at 8.4e-05; with HeLa [30], 0.000203; in the experiment on HeLa [33] it was 0.00105. Also, the Effect was found to be 9 days with Schistosoma mansoni [13] and 8 days with Schistosoma mansoni [20]. For the same compound, the T/C is 132% with Mus musculus [18], 166% with Mus musculus [24] and “Toxic” in the experiment with Mus musculus [27].

For the compound `CN(C)CCNc1ccc(CO)c2sc3ccc(O)cc3c(=O)c12`, the Control in the experiment with Schistosoma mansoni [37] turned out to be 91%; in the experiment with Schistosoma mansoni [38], 96%; with Schistosoma mansoni [40], 20%; in the experiment with Schistosoma mansoni [41] it was 23%; in the experiment on Schistosoma mansoni [43] it was 108%; in the experiment with Schistosoma mansoni [45], 43%. Besides, the results for the Effect in the experiment with Schistosoma mansoni [39], with Schistosoma mansoni [42] and with Schistosoma mansoni [44] were 9 days, above 12 days and above 12 days, respectively.
